Columns and labels:
[1] = Lipophilicity (Rm) (liquid chromatography); format: physicochemical
Procedure, shortened: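 Rm is measured for drug cations at pH 2 by liquid-liquid chromatography on a cellulose support.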

P388 [2] = assay: In vivo tumor cell selectivity (ILSmax values)for percentage increase in life span of treated animals over that of P388 tumor bearing untreated control animals; format: functional, Mus musculus
[3] = Binding affinity towards poly[d(A-T)] (fluorometric method); format: ADME
Procedure, shortened: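 Log R for binding to poly[d(A-T)] measured fluorometrically, corrected for quenching.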

L1210 = assay: In vitro test for 50% reduction of cell number (of control) after 70 hr incubation with cultures of murine L1210 leukemia cells; format: functional; conditions: Mus musculus, L1210, 70 h; read-out: ID50 (the source's name)
P388 [4] = assay: In vivo inhibition of P388 in mice for optimal (highest nonacutely toxic) dose (OD); format: functional, Mus musculus
Procedure, shortened: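 F1 (DBA/2J × C57BlJ) mice, 19-21 g, either sex, inoculated with 10^6 P388 leukemia cells on day 0. Drug given ip in 0.1 mL 30% aqueous ethanol on days 1, 5 and 9, as a solution or, at highest doses, as a sonicated suspension. Doses stepped down from a toxic level at 0.67-fold intervals. Groups of six mice; ILS relative to 20-30 controls. OD is the highest nonacutely toxic daily dose.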

P388 [5] = assay: In vivo dose of drug needed for a percentage increase of 50% in life span of tumor-bearing mice compared to untreated controls after inoculation of 10e6 P388 leukemia cells; format: functional, Mus musculus
P388 [6] = assay: Dose of drug needed to provide a percentage increase in life span of tumor-bearing mice in vivo of […]% compared to untreated controls after inoculation of 10e6 P388 leukemia cells; h=ILS of >50% could not be obtained at any dose level; format: functional, organism-based; conditions: Mus musculus

| Structure (SMILES) | Rm [1] | Activity (P388 [2]) [%] | Log K [3] | IC50 (L1210) [nM] | OD (P388 [4]) [mg/kg/day] | D50 (P388 [5]) [mg/kg/day] | D50 (P388 [6]) |
| --- | --- | --- | --- | --- | --- | --- | --- |
| COc1cc(NP(=O)(OC)OC)ccc1Nc1c2ccccc2nc2cc(Br)ccc12 | 0.57 | 83 | 6.44 | 5 | 13.3 | 4 |  |
| Cc1ccc2nc3ccccc3c(Nc3ccc(NS(C)(=O)=O)cc3)c2c1 | 0.14 | 39 | 5.7 | 680 | 100 |  | ILS not obtained |
| CS(=O)(=O)Nc1ccc(Nc2c3ccccc3nc3ccccc23)cc1 | 0 | 102 |  | 35 | 150 | 35 |  |
| COP(=O)(Nc1ccc(Nc2c3ccccc3nc3ccccc23)cc1)OC | 0.34 | 107 | 6.26 | 15 | 45 | 15 |  |
| CS(=O)(=O)Nc1ccc(Nc2c3ccccc3nc3cc([N+](=O)[O-])ccc23)cc1 | -0.18 | 43 | 6.51 | 90 | 8.9 |  | ILS not obtained |
| Cc1cccc2c(Nc3ccc(NS(C)(=O)=O)cc3)c3ccccc3nc12 | 0.07 | 75 | 6.52 | 17 | 66 | 50 |  |
| COP(=O)(Nc1ccc(Nc2c3ccccc3nc3cc(C)ccc23)cc1)OC | 0.49 | 84 | 6.77 | 7 | 20 | 6 |  |
| COc1cc(NS(C)(=O)=O)ccc1Nc1c2ccccc2nc2c(C)cccc12 | 0.25 | 172 | 6.03 | 30 | 20 | 4 |  |
| COc1cc(NS(C)(=O)=O)ccc1Nc1c2ccccc2nc2ccc(C)cc12 | 0.4 | 34 | 5.35 | 1400 | 69 |  | ILS not obtained |
| COc1cc(NP(=O)(OC)OC)ccc1Nc1c2ccccc2nc2ccccc12 | 0.47 | 67 | 5.64 | 70 | 8.9 | 3.5 |  |
| CNC(=O)c1cccc2c(Nc3ccc(NS(C)(=O)=O)cc3OC)c3ccccc3nc12 | 0.06 | 127 | 5.54 | 270 | 30 | 8 |  |
| COP(=O)(Nc1ccc(Nc2c3ccccc3nc3c(C)cccc23)cc1)OC | 0.46 |  | 6.75 | 9 | 20 | 9 |  |
| CNC(=O)c1cccc2c(Nc3ccc(NP(=O)(OC)OC)cc3OC)c3ccccc3nc12 | 0.28 |  | 5.94 | 18 | 30 | 13 |  |
| CNC(=O)c1cccc2c(Nc3ccc(NP(=O)(OC)OC)cc3)c3ccccc3nc12 | 0.18 | 56 | 6.46 | 97 | 66 | 60 |  |
| COP(=O)(Nc1ccc(Nc2c3ccccc3nc3cc(Cl)ccc23)cc1)OC | 0.46 | 62 | 7 | 16 | 45 | 35 |  |
| CS(=O)(=O)Nc1ccc(Nc2c3ccccc3nc3cc(N)ccc23)cc1 | -0.18 | 67 | 6.82 | 10 | 8.9 | 8 |  |
| COc1cc(NS(C)(=O)=O)ccc1Nc1c2ccccc2nc2cc(Cl)ccc12 | 0.32 | 232 | 6.06 | 70 | 20 | 5 |  |
| COc1cc(NS(C)(=O)=O)ccc1Nc1c2ccccc2nc2c(OC)cccc12 | 0.19 | 139 | 5.94 | 40 | 30 | 8 |  |

| Structure (SMILES) | Rm [1] | Activity (P388 [2]) [%] | Log K [3] | IC50 (L1210) [nM] | OD (P388 [4]) [mg/kg/day] | D50 (P388 [5]) [mg/kg/day] | D50 (P388 [6]) |
| --- | --- | --- | --- | --- | --- | --- | --- |
| CS(=O)(=O)Nc1ccc(Nc2c3ccccc3nc3cc(Cl)ccc23)cc1 | 0.14 | 53 | 6.89 | 50 | 65 | 60 |  |
| COc1cc(NP(=O)(OC)OC)ccc1Nc1c2ccccc2nc2c(OC)cccc12 | 0.47 | 76 | 6.09 | 12 | 9 | 6 |  |
| COc1cc(NP(=O)(OC)OC)ccc1Nc1c2ccccc2nc2cc(Cl)ccc12 | 0.61 | 91 | 6.4 | 12 | 13.3 | 5.5 |  |
| COP(=O)(Nc1ccc(Nc2c3ccccc3nc3ccc(C)cc23)cc1)OC | 0.43 | 36 | 6.09 | 286 | 20 |  | ILS not obtained |
| CS(=O)(=O)Nc1ccc(Nc2c3ccccc3nc3cc(Br)ccc23)cc1 | 0.16 | 33 | 6.93 | 16 | 100 |  | ILS not obtained |
| COc1cc(NP(=O)(OC)OC)ccc1Nc1c2ccccc2nc2c(C)cccc12 | 0.44 |  | 6.16 | 18 | 8.9 | 3 |  |
| COP(=O)(Nc1ccc(Nc2c3ccccc3nc3cc([N+](=O)[O-])ccc23)cc1)OC | 0.14 | 22 | 6.73 | 74 | 8.9 |  | ILS not obtained |
| CNC(=O)c1cccc2c(Nc3ccc(NS(C)(=O)=O)cc3)c3ccccc3nc12 | -0.1 | 41 | 6.22 | 245 | 150 |  | ILS not obtained |
| COc1cc(NS(C)(=O)=O)ccc1Nc1c2ccccc2nc2ccccc12 [AMSACRINE] | 0.18 | 58 | 5.57 |  |  | 3 |  |
| COc1ccc2nc3ccccc3c(Nc3ccc(NP(=O)(OC)OC)cc3)c2c1 | 0.29 | 38 | 6.25 | 920 | 45 |  | ILS not obtained |
| COc1cccc2c(Nc3ccc(NS(C)(=O)=O)cc3)c3ccccc3nc12 | 0.01 | 58 | 6.24 | 45 | 150 | 125 |  |
| COP(=O)(Nc1ccc(Nc2c3ccccc3nc3cc(S(C)(=O)=O)ccc23)cc1)OC | -0.14 |  | 5.63 | > 1500 | 150 |  | ILS not obtained |
| COc1cccc2c(Nc3ccc(NP(=O)(OC)OC)cc3)c3ccccc3nc12 | 0.33 | 50 | 6.53 | 20 | 45 | 45 |  |
| COP(=O)(Nc1ccc(Nc2c3ccccc3nc3cc(Br)ccc23)cc1)OC | 0.47 | 110 | 6.56 | 15 | 65 | 20 |  |
| COc1cc(NP(=O)(OC)OC)ccc1Nc1c2ccccc2nc2ccc(C)cc12 | 0.55 | 25 | 5.28 | 985 | 30 |  | ILS not obtained |
| COP(=O)(Nc1ccc(Nc2c3ccccc3nc3cc(N)ccc23)cc1)OC | 0.06 | 58 | 6.9 | 385 | 5.9 | 5 |  |
| COc1cc(NS(C)(=O)=O)ccc1Nc1c2ccccc2nc2cc(Br)ccc12 | 0.34 | 133 | 6.29 | 50 | 20 | 4 |  |
| Cc1ccc2c(Nc3ccc(NS(C)(=O)=O)cc3)c3ccccc3nc2c1 | 0.24 | 73 | 6.41 | 8 | 50 | 27 |  |
